Reference: ChEMBL document CHEMBL4257584, “Sterol 14α-Demethylase Structure-Based Optimization of Drug Candidates for Human Infections with the Protozoan Trypanosomatidae” (J Med Chem, 2018)
Activity calls are given as the source filed them. The calls are words filed in the database; no cut-off is given here.

What was measured:
[1] = Half life in Sprague-Dawley rat liver microsomes at 1 uM preincubated for 5 mins followed by NADPH addition and measured by LC/MS/MS analysis; format: ADME, microsome; settings: microsomes, 1 µM
[2] = Maximum plasma concentration in BALB/c mouse at 25 mg/kg, po via gavage by […]; format: ADME, organism-based; parameters: dose 25 mg/kg, route oral
Procedure, shortened: (§1)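 Single oral gavage dose of 25 mg/kg in BALB/c mice; blood sampled at 1, 2, 4, 6, 10, 16, 24 h. Plasma is diluted in PBS with ketoconazole internal standard, extracted with 80% acetonitrile, dried and redissolved. Analysed by reversed-phase HPLC with UV at 291/250 nm, 0.1 μM detection limit. Lifetime is time until undetectable.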

[3] = Plasma concentration in BALB/c mouse assessed as time until the compound becomes undetectable at 25 mg/kg, po via gavage […]; format: ADME, organism-based; settings: in vivo; procedure, shortened: as §1
[4] = Drug uptake in BALB/c mouse heart at 25 mg/kg, po via gavage measured after 4 hrs post dose by […]; format: ADME, organism-based; settings: read-out: Drug uptake
Procedure, shortened: (§2)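 BALB/c mice get a single oral gavage dose of 25 mg/kg; tissues are collected 4 h post-dose. About 100 mg tissue is diluted 5-fold in PBS and homogenized. Homogenate is extracted as for plasma (ketoconazole internal standard, acetonitrile extraction) and quantified by HPLC-UV at 291 nm, 0.1 μM detection limit, n=2.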

[5] = Drug uptake in BALB/c mouse lungs at 25 mg/kg, po via gavage measured after 4 hrs post dose by […]; format: ADME, organism-based, Lung; settings: read-out: Drug uptake; procedure, shortened: as §2
[6] = Drug uptake in BALB/c mouse spleen at 25 mg/kg, po via gavage measured after 4 hrs post dose by […]; format: ADME, organism-based; settings: read-out: Drug uptake; procedure, shortened: as §2
[7] = Drug uptake in BALB/c mouse blood at 25 mg/kg, po via gavage measured after 4 hrs post dose by […]; format: ADME, organism-based; settings: read-out: Drug uptake; procedure, shortened: as §2
[8] = Drug uptake in BALB/c mouse brain at 25 mg/kg, po via gavage measured after 4 hrs post dose by […]; format: ADME, organism-based; settings: read-out: Drug uptake; procedure, shortened: as §2
[9] = Drug uptake in BALB/c mouse liver at 25 mg/kg, po via gavage measured after 4 hrs post dose by […]; format: ADME, organism-based; settings: read-out: Drug uptake; procedure, shortened: as §2
[10] = molecular target: Lanosterol 14-alpha-demethylase (Trypanosoma brucei brucei (strain 927/4 GUTat10.1)) (UniProt Q385E8); assay: Inhibition of Trypanosoma brucei […] CYP51 expressed in Escherichia coli using [3-3H]-obtusifoliol as substrate after 60 mins by LC-MS analysis
Chain of Lanosterol 14-alpha-demethylase (Trypanosoma brucei brucei (strain 927/4 GUTat10.1)) (Q385E8 1-481): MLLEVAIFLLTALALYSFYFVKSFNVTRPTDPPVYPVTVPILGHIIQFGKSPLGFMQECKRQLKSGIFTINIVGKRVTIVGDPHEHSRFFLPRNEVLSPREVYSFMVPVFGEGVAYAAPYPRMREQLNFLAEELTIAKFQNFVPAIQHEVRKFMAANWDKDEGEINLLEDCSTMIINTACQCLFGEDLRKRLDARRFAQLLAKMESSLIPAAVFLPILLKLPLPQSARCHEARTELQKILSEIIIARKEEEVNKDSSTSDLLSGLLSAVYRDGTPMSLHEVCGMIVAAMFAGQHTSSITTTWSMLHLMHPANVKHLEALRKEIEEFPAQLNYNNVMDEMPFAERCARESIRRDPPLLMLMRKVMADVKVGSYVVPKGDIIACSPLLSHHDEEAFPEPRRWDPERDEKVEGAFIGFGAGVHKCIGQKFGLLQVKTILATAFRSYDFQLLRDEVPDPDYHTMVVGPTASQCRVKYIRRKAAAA
Procedure, shortened: (§3)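 Reconstituted reaction: 1 μM purified CYP51, 2 μM T. brucei NADPH-P450 reductase, 100 μM dilauroylphosphatidylcholine, isocitrate dehydrogenase/isocitrate regeneration, 50 mM K phosphate pH 7.2, 10% glycerol. [3-3H]sterol substrate at 50 μM final (eburicol for T. cruzi; obtusifoliol for T. brucei and L. infantum) with inhibitor at 1.1 μM final. Preincubate 60 s at 37 °C, start with 100 μM NADPH, run 60 min, EtOAc extraction. Gives % inhibition of 14α-demethylation, triplicate, mean ± SD.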

[11] = molecular target: Sterol 14-alpha demethylase (Trypanosoma cruzi (strain CL Brener)) (UniProt Q7Z1V1); assay: Inhibition of Trypanosoma cruzi Y CYP51 expressed in Escherichia coli using [3-3H]-eburicol as substrate after 60 mins by LC-MS analysis; procedure, shortened: as §3
Chain of Sterol 14-alpha demethylase (Trypanosoma cruzi (strain CL Brener)) (Q7Z1V1 whole entry, looked up): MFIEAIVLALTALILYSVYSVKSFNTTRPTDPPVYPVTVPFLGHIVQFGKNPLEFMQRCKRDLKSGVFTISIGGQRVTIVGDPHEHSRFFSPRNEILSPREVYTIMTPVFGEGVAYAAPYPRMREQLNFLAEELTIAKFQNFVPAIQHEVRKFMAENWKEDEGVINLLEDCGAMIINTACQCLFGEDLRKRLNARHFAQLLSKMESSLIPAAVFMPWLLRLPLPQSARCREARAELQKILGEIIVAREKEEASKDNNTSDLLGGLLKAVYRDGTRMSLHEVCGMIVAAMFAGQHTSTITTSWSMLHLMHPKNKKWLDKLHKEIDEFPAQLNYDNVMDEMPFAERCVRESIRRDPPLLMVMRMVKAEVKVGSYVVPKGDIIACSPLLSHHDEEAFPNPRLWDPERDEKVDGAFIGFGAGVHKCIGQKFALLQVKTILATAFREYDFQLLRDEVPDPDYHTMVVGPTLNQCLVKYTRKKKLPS

[12] = molecular target: Putative lanosterol 14-alpha-demethylase (Leishmania infantum) (UniProt A2TEF2); assay: Inhibition of Leishmania infantum CYP51 expressed in Escherichia coli using [3-3H]-obtusifoliol as substrate after 60 mins by LC-MS analysis; procedure, shortened: as §3
Chain of Putative lanosterol 14-alpha-demethylase (Leishmania infantum) (A2TEF2 1-480): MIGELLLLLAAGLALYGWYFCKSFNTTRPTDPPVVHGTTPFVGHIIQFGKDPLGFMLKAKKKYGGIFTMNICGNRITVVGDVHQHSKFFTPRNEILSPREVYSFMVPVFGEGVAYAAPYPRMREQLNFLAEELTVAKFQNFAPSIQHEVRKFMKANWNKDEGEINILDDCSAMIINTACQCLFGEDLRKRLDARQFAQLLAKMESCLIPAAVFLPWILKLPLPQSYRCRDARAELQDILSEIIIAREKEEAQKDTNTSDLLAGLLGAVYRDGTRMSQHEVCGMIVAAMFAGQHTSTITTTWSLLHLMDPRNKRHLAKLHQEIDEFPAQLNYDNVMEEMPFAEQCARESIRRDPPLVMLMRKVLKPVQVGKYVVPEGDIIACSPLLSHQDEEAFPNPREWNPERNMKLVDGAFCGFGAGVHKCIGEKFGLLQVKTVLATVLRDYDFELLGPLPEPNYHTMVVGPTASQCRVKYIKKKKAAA

[13] = Half life in human liver microsomes at 1 uM preincubated for 5 mins followed by NADPH addition and measured by LC/MS/MS analysis; format: ADME, microsome; settings: microsomes, 1 µM
[14] = Intrinsic clearance in human liver microsomes at 1 uM preincubated for 5 mins followed by NADPH addition and measured after 45 mins by LC/MS/MS analysis; format: ADME, microsome; settings: read-out: CLH
[15] = Hepatic clearance in human liver microsomes at 1 uM preincubated for 5 mins followed by NADPH addition and measured after 45 mins by LC/MS/MS analysis; format: ADME, microsome
[16] = Intrinsic clearance in Sprague-Dawley rat liver microsomes at 1 uM preincubated for 5 mins followed by NADPH addition and measured after 45 mins by LC/MS/MS analysis; format: ADME, microsome; settings: read-out: CLH
[17] = Hepatic clearance in Sprague-Dawley rat liver microsomes at 1 uM preincubated for 5 mins followed by NADPH addition and measured after 45 mins by LC/MS/MS analysis; format: ADME, microsome
Procedure, shortened: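 Pooled liver microsomes at 0.5 mg/mL: human (mixed gender), male Sprague-Dawley rat, or male CD-1 mouse, with test compound at 1 μM, triplicate. In vitro t1/2 is scaled to CLint (45 mg microsomes/g liver; 45 g liver/kg scaling factor). CLhep uses well-stirred model with hepatic blood flow 21 (human), 70 (rat), 90 (mouse) mL/min/kg.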

[18] = Intrinsic clearance in CD1 mouse liver microsomes at 1 uM preincubated for 5 mins followed by NADPH addition and measured after 45 mins by LC/MS/MS analysis; format: ADME, microsome; settings: read-out: CLH
[19] = Hepatic clearance in CD1 mouse liver microsomes at 1 uM preincubated for 5 mins followed by NADPH addition and measured after 45 mins by LC/MS/MS analysis; format: ADME, microsome
[20] = Half life in CD1 mouse liver microsomes at 1 uM preincubated for 5 mins followed by NADPH addition and measured by LC/MS/MS analysis; format: ADME, microsome; settings: mouse, microsomes, 1 µM
[21] = molecular target: Sterol 14-alpha demethylase (Trypanosoma cruzi (strain CL Brener), UniProt Q7Z1V1); assay: Binding affinity to Trypanosoma cruzi Y CYP51A expressed in Escherichia coli
Chain of Sterol 14-alpha demethylase (Q7Z1V1 whole entry): as the sequence (Q7Z1V1 whole entry, looked up) above
Procedure, shortened: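 Recombinant CYP51A from Y strain T. cruzi, expressed in E. coli and purified, titrated spectrally at 0.5 μM P450 in 5 cm path cuvettes with ligand over 0.1–1 μM. Type of absorbance change in difference spectra Δ(A430-A411) plotted against ligand concentration. Apparent Kd obtained by fitting to the Morrison quadratic tight-binding equation by nonlinear regression.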

[22] = molecular target: Putative lanosterol 14-alpha-demethylase (Leishmania infantum, UniProt A2TEF2); assay: Binding affinity to Leishmania infantum CYP51 expressed in Escherichia coli
Chain of Putative lanosterol 14-alpha-demethylase (A2TEF2 whole entry): as the sequence (A2TEF2 1-480) above
Procedure, shortened: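 Purified E. coli-expressed L. infantum CYP51 at 0.5 μM is titrated with ligand at 0.1–1 μM in 5 cm path cuvettes. Difference-spectrum absorbance change Δ(A430−A411) is plotted against ligand concentration. Apparent Kd comes from a Morrison (quadratic) tight-binding fit by nonlinear regression.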

[23] = test system: Trypanosoma cruzi; assay: Antiparasitic activity against GFP-expressing Trypanosoma cruzi Tulahuen amastigote formss infected in cardiomyocytes assessed as reduction in rate of parasite multiplication within infected cardiomyocytes measured at 72 hrs post infection by fluorescence microscopy; format: functional, organism-based
Procedure, shortened: (§4)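 GFP-expressing trypomastigotes (Tulahuen or Y strain) infect cardiomyocyte monolayers at 10 parasites per cell, in DMEM + 10% FBS. Unbound parasites are washed off. At 24 h of infection, inhibitors at 0.5–25 nM in DMSO/DMEM are added and cultured 48 h. Read-out is at 72 h post-infection as GFP fluorescence (RFU) after PBS wash; microscopy uses paraformaldehyde fixation, DAPI and phalloidin stain. Triplicate.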

[24] = test system: Trypanosoma cruzi; assay: Antiparasitic activity against GFP-expressing Trypanosoma cruzi Y amastigote formss infected in cardiomyocytes assessed as reduction in rate of parasite multiplication within infected cardiomyocytes measured at 72 hrs post infection by fluorescence microscopy; format: functional, organism-based; procedure, shortened: as §4
[25] = Lipophilicity, log P of the compound; format: physicochemical; settings: octanol/water

Row | Structure (SMILES) | t1/2 [1] | Cmax [2] | Time [3] | concentration at 4 h [4] | concentration at 4 h [5] | concentration at 4 h [6] | concentration at 4 h [7] | concentration at 4 h [8] | concentration at 4 h [9] | t1/2 [13] | CLint scaled at 1 µM [14] | CLhep predicted at 1 µM [15] | CLint scaled at 1 µM [16] | CLhep predicted at 1 µM [17] | CLint scaled at 1 µM [18] | CLhep predicted at 1 µM [19] | t1/2 [20] | logP [25] | also measured
1 | O=C(N[C@@H](Cn1ccnc1)c1ccc(Cl)cc1Cl)c1ccc(-c2nnc(-c3ccc(OCC(F)(F)F)cc3F)o2)cc1 | 48 min | 7 µM | 6 h | 6000 nM | 38 µM | 6 µM | 3 µM | 150 nM | 32 µM | – | – | – | – | – | – | – | – | – | inhibition [10]: Active; inhibition [11]: Active; inhibition [12]: Active
2 | O=C(N[C@@H](Cn1ccnc1)c1ccc(-c2ccc(F)cc2)cc1F)c1ccc(-c2nnc(-c3ccccc3)o2)cc1 | 158 min | 24 µM | – | 16000 nM | 74 µM | 21 µM | 22 µM | 1000 nM | 34 µM | 42 min | 29.9 mL/min/kg | 12.3 mL/min/kg | 17.7 mL/min/kg | 14.2 mL/min/kg | 145 mL/min/kg | 55.6 mL/min/kg | 38 min | 5.44 | Kd [21]: 6.8 nM; Kd [22]: 8.4 nM; EC50 [23]: 1 nM; EC50 [24]: 1.5 nM
3 | O=C(N[C@@H](Cn1ccnc1)c1cnc(-c2ccc(F)cc2)cc1Cl)c1ccc(-c2nnc(-c3ccccc3)o2)cc1 | – | – | – | – | – | – | – | – | – | – | – | – | – | – | – | – | – | 4.93 | –
4 | O=C(N[C@@H](Cn1ccnc1)c1ccc(Cl)cc1Cl)c1ccc(-c2nnc(-c3ccccc3)o2)cc1 | – | – | – | – | – | – | – | – | – | – | – | – | – | – | – | – | – | – | Kd [21]: 8.3 nM; Kd [22]: 2 nM; EC50 [23]: 1.3 nM; EC50 [24]: 4 nM
5 | O=C(N[C@@H](Cn1ccnc1)c1ccc(-c2ccc(F)cc2)cc1Cl)c1ccc(-c2nnc(-c3ccccn3)o2)cc1 | 95 min | 5 µM | 10 h | 100 nM | 0.6 µM | 2 µM | 1 µM | 100 nM | 3 µM | 56 min | 22.3 mL/min/kg | 10.8 mL/min/kg | 29.7 mL/min/kg | 20.8 mL/min/kg | 105 mL/min/kg | 48.4 mL/min/kg | 52 min | 4.93 | –

Continued, in another order:

Row | t1/2 [1] | Cmax [2] | Time [3] | concentration at 4 h [4] | concentration at 4 h [5] | concentration at 4 h [6] | concentration at 4 h [7] | concentration at 4 h [8] | concentration at 4 h [9] | t1/2 [13] | CLint scaled at 1 µM [14] | CLhep predicted at 1 µM [15] | CLint scaled at 1 µM [16] | CLhep predicted at 1 µM [17] | CLint scaled at 1 µM [18] | CLhep predicted at 1 µM [19] | t1/2 [20] | logP [25] | Structure (SMILES) | also measured
6 | 22 min | 15 µM | < 16 h | 3000 nM | 26 µM | 3 µM | 4 µM | 200 nM | 17 µM | 58 min | 21.2 mL/min/kg | 10.6 mL/min/kg | 131 mL/min/kg | 45.6 mL/min/kg | 220 mL/min/kg | 63.9 mL/min/kg | 25 min | – | [2H]c1c([2H])c([2H])c(-c2ccc([C@H](Cn3ccnc3)NC(=O)c3ccc(-c4nnc(-c5ccccc5)o4)cc3)c(Cl)c2)c([2H])c1[2H] | –
7 | 79 min | 13 µM | 16 h | 3000 nM | 18 µM | 6 µM | 12 µM | 200 nM | 20 µM | 90 min | 13.9 mL/min/kg | 8.35 mL/min/kg | 35.5 mL/min/kg | 23.6 mL/min/kg | 59.8 mL/min/kg | 35.9 mL/min/kg | 91 min | – | O=C(N[C@@H](Cn1ccnc1)c1ccc(-c2ccc(F)cc2)cc1Cl)c1ccc(-c2nnc(-c3ccccc3)o2)cc1 | –
